Values after ≈ are worked out from the molar mass of the structure shown.
Experiments:
Type in all cases: functional
Helicobacter pylori [1] = experiment: Bactericidal activity against Helicobacter pylori J99 assessed as reduction in viable colony-forming units pre-incubated for 2 hrs followed by incubation at 37 degC under microaerophilic conditions for 72 hrs
Method in brief: (§1)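 H. pylori J99 came from 24 h cultures on Skirrow's medium (microaerobic, 37 °C) and was resuspended in brain heart infusion. Compound at 100 μg/mL final was mixed with 10^6 CFU/mL bacteria and held 2 h at 37 °C. Controls were BHI alone and amoxicillin at 10 μg/mL. Samples were serially 10-fold diluted in warm PBS and plated in triplicate on Skirrow's (72 h, 37 °C, microaerophilic). Kill was log10 CFU/mL (0 h) minus log10 CFU/mL (2 h).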

Helicobacter pylori [2] = experiment: Bactericidal activity against Helicobacter pylori J99 assessed as compound concentration causing reduction in viable colony-forming units pre-incubated for 2 hrs followed by incubation at 37 degC under microaerophilic conditions for 72 hrs; method in brief: as §1
Staphylococcus aureus [3] = experiment: Antibacterial activity against Staphylococcus aureus isolated from tibial leg ulcer patient assessed as inhibition of visible bacterial growth incubated for 24 hrs at 37 degC by broth microdilution method
Method in brief: (§2)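 MICs were determined by broth microdilution against S. aureus strains maintained on Mueller Hinton agar (24 h, 37 °C). Final compound concentrations ranged from 0.39 to 100 μg/mL. Inoculum was 10^5 CFU/mL final per well, incubated 24 h at 37 °C. MIC was the lowest concentration preventing visible growth. Wells were run in triplicate and the experiment was repeated three times.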

Staphylococcus aureus [4] = experiment: Antibacterial activity against Staphylococcus aureus isolated from tibial osteomyelitis patient assessed as inhibition of visible bacterial growth incubated for 24 hrs at 37 degC by broth microdilution method; method in brief: as §2
Staphylococcus aureus [5] = experiment: Antibacterial activity against Staphylococcus aureus ATCC 29213 assessed as inhibition of visible bacterial growth incubated for 24 hrs at 37 degC by broth microdilution method; conditions: ATCC 29213, 24 h; method in brief: as §2
Helicobacter pylori [6] = experiment: Bactericidal activity against Helicobacter pylori J99 assessed as reduction in viable colony-forming units pre-incubated for 2 hrs followed by incubation at 37 degC under microaerophilic conditions for 72 hrs relative to initial inoculum; method in brief: as §1

Row | MIC (Staphylococcus aureus [4]) [µM] | MIC (Staphylococcus aureus [5]) [µM] | SMILES | log10CFU/ml (Helicobacter pylori [1]) | Activity (Helicobacter pylori [2]) [µM] | MIC (Staphylococcus aureus [3]) [µM] | Activity (Helicobacter pylori [6]) [%]
1 |  |  | CC1(C)S[C@@H]2[C@H](NC(=O)[C@H](N)c3ccc(O)cc3)C(=O)N2[C@H]1C(=O)O [AMOXICILLIN] | 0.51 | 274 |  | 
2 | 10.7 (≈ 6.28 µg/mL) | 10.7 (≈ 6.28 µg/mL) | COc1cc(O)c2c(O)c3c(c(-c4c(OC)cc5c(c4O)C(=O)c4c(O)cc(C)c(OC)c4C5=O)c2c1)CC(C)OC3=O (stereo unspecified) | 6 | 170.6 | 2.7 (≈ 1.58 µg/mL) | >99.9
3 | 89.9 (≈ 50 µg/mL) | 89.9 (≈ 50 µg/mL) | COc1cc(O)c2c(O)c3c(c(-c4c(OC)cc5c(c4O)C(=O)c4c(O)cc(C)cc4C5=O)c2c1)CC(C)OC3=O (stereo unspecified) | 0.42 | 179.8 | 89.9 (≈ 50 µg/mL) | 
4 | 8.3 (≈ 4.02 µg/mL) | 8.3 (≈ 4.02 µg/mL) | NC[C@H]1O[C@H](O[C@H]2[C@H](O)[C@@H](O[C@H]3O[C@H](CO)[C@@H](O)[C@H](N)[C@H]3O)[C@H](N)C[C@@H]2N)[C@H](O)[C@@H](O)[C@@H]1O [KANAMYCIN] |  |  | 8.3 (≈ 4.02 µg/mL) | 

From ChEMBL document CHEMBL3580550, “Antibacterial Polyketide Heterodimers from Pyrenacantha kaurabassana Tubers” (2015)
